Structures are written as SMILES.

Among the data in ChEMBL document CHEMBL1287652, “QSAR modeling, synthesis and bioassay of diverse leukemia RPMI-8226 cell line active agents” (2010) are inhibition values, retold here.

A short description of the assay: Antitumor activity against human […] cells at 10 uM after 48 hrs by sulforhodamine B assay relative to control. In kind it is functional. In a few lines:
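NCI panel lines were grown in RPMI-1640 with 5% FBS and 2 mM L-glutamine and seeded at 5000–40,000 cells/well according to doubling time. After 24 h at 37 °C, 5% CO2, one dose from a DMSO stock was added for 48 h. Cells were TCA-fixed (10% final adherent, 16% suspension), SRB-stained and read at 515 nm. Percent growth is relative to untreated control.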
Take `[3H]C([3H])([3H])N1C(=O)[C@@]2(c3ccccc31)N(C)C[C@@H](c1cccs1)[C@@]21Cc2ccccc2C1=O`: the inhibition at 10 µM was 12.1%.

`Cc1ccc(NC(=O)c2c(-c3ccc(Cl)cc3)cc(-c3ccccc3)nc2Nc2ccc(Cl)cc2)cc1`: the inhibition at 10 µM came out at 58%.

On to `O=C(Nc1ccc(Cl)c(Cl)c1)Nc1ccccc1SCCCSc1ccccc1NC(=O)Nc1ccc(Cl)c(Cl)c1`, for which the inhibition at 10 µM was 108%.

For the compound `O=C1c2ccccc2SCC[C@@]12[C@H](c1ccc(Cl)cc1)C(c1ccccc1)=NN2c1cccc(Cl)c1`, the inhibition at 10 µM worked out at 33.2%.

As to `CN1C/C(=C\c2cccs2)C(=O)[C@@]2(C1)[C@H](c1cccs1)CN(C)[C@]21C(=O)N(C)c2ccccc21`, the inhibition at 10 µM worked out at 89.4%.

Regarding `[3H]N1C(=O)[C@@]2(c3ccccc31)N(C)C[C@@H](c1ccc(Cl)cc1)[C@@]21Cc2ccccc2C1=O`, the inhibition at 10 µM worked out at 63.4%.

Turning to `O=C(Nc1ccc(Cl)cc1)/C(=C/c1ccccc1OCCOc1ccccc1/C=C(\NC(=O)c1ccccc1)C(=O)Nc1ccc(Cl)cc1)NC(=O)c1ccccc1`, the inhibition at 10 µM stood at 6.03%.

In the case of `O=C(N/C(=C\c1ccccc1OCCOc1ccccc1/C=C(\NC(=O)c1ccccc1)C(=O)N1CCCCC1)C(=O)N1CCCCC1)c1ccccc1`, the inhibition at 10 µM was determined as 18.3%.

Turning to `COc1ccc(/C=C2\CN(C)C[C@]3(C2=O)[C@H](c2ccc(OC)cc2)CN(C)[C@]32C(=O)Nc3ccccc32)cc1`, the inhibition at 10 µM turned out to be 79.3%.

As for `COc1ccc(Nc2nc(-c3ccccc3)cc(-c3ccc(Cl)cc3)c2C(=O)Nc2ccc(C)cc2)cc1`, the inhibition at 10 µM was determined as 79%.

With `[3H]C([3H])([3H])N1C(=O)[C@@]2(c3ccccc31)N(C)C[C@@H](c1ccc(Cl)cc1)[C@@]21Cc2ccccc2C1=O`, the inhibition at 10 µM was 86.6%.

For the compound `O=C(N/C(=C\c1ccccc1OCCOc1ccccc1/C=C(\NC(=O)c1ccccc1)C(=O)N1CCOCC1)C(=O)N1CCOCC1)c1ccccc1`, the inhibition at 10 µM was found to be 9.15%.

On to `CN1C/C(=C\c2ccc(Cl)cc2)C(=O)[C@@]2(C1)[C@H](c1ccc(Cl)cc1)CN(C)[C@]21C(=O)N(C)c2ccccc21`, for which the inhibition at 10 µM stood at 62%.

`O=C(Nc1ccccc1)c1c(-c2ccc(Cl)cc2)cc(-c2ccccc2)nc1Nc1ccccc1`: the inhibition at 10 µM amounted to 15%.

As for `COc1ccc(-c2c3c([nH]c(=S)c2C#N)-c2ccccc2SCC3)cc1`, the inhibition at 10 µM worked out at 0.96%.

As for `[3H]C([3H])([3H])N1C(=O)[C@@]2(c3ccccc31)N(C)C[C@@H](c1ccc(OC)cc1)[C@@]21Cc2ccccc2C1=O`, the inhibition at 10 µM stood at 82.3%.

As to `O=C(Nc1ccccc1)c1c(-c2ccc(Cl)cc2)cc(-c2ccccc2)nc1N1CCCCC1`, the inhibition at 10 µM is 13%.

`O=C1c2ccccc2SCC[C@@]12[C@H](c1cccs1)C(c1ccccc1)=NN2c1cccc(Cl)c1`: the inhibition at 10 µM stood at 29.8%.

Consider `CN1CCN(C(=O)/C(=C/c2ccccc2OCCOc2ccccc2/C=C(\NC(=O)c2ccccc2)C(=O)N2CCN(C)CC2)NC(=O)c2ccccc2)CC1`, for which the inhibition at 10 µM was 14.7%.

`CCn1c(S)n[n+]2c(N)c(C#N)c(-c3ccc(N4CCOCC4)cc3)c(C#N)c12`: the inhibition at 10 µM is 24.9%.

Take `CN1C/C(=C\c2ccc(Cl)cc2)C(=O)[C@@]2(C1)[C@H](c1ccc(Cl)cc1)CN(C)[C@]21C(=O)Nc2ccccc21`: the inhibition at 10 µM is 61.5%.

In the case of `O=C(Nc1ccccc1)c1c(-c2ccc(Cl)cc2)cc(-c2ccccc2)nc1Nc1ccc(Cl)cc1`, the inhibition at 10 µM stood at 53%.

With `COc1nc(-c2cccs2)cc2c1c(=O)oc1ccccc12`, the inhibition at 10 µM came to 9.11%.

Consider `Cc1ccc(NC(=O)c2c(-c3ccc(Cl)cc3)cc(-c3ccccc3)nc2N2CCCCC2)cc1`, for which the inhibition at 10 µM turned out to be 24%.

For `Nc1nc(-c2ccccc2)cc(-c2ccc(Cl)cc2)c1C(=O)Nc1ccccc1`, the inhibition at 10 µM was determined as 46%.

`COc1ccc([C@@H]2C(c3ccccc3)=NN(c3cccc(Cl)c3)[C@]23CCSc2ccccc2C3=O)cc1`: the inhibition at 10 µM was found to be 34.3%.

With `Cn1c(S)n[n+]2c(N)c(C#N)c(-c3ccc(N4CCOCC4)cc3)c(C#N)c12`, the inhibition at 10 µM was 11.9%.

Take `Cc1ccc(NC(=O)c2c(-c3ccc(Cl)cc3)cc(-c3ccccc3)nc2N2CCOCC2)cc1`: the inhibition at 10 µM turned out to be 39%.

As to `COc1ccc(Nc2nc(-c3ccccc3)cc(-c3ccc(Cl)cc3)c2C(=O)Nc2ccccc2)cc1`, the inhibition at 10 µM was 30%.

In the case of `Cc1ccc(NC(=O)c2c(-c3ccc(Cl)cc3)cc(-c3ccccc3)nc2N)cc1`, the inhibition at 10 µM is 71%.

In the case of `[3H]N1C(=O)[C@@]2(c3ccccc31)N(C)C[C@@H](c1cccs1)[C@@]21Cc2ccccc2C1=O`, the inhibition at 10 µM amounted to 10.9%.

As for `[3H]N1C(=O)[C@@]2(c3ccccc31)N(C)C[C@@H](c1ccc(OC)cc1)[C@@]21Cc2ccccc2C1=O`, the inhibition at 10 µM came to 33.2%.

Take `O=C(Nc1ccccc1)c1c(-c2ccc(Cl)cc2)cc(-c2ccccc2)nc1N1CCOCC1`: the inhibition at 10 µM came out at 51%.

One may read the inhibition as the change of the read-out against control, counted positive when it falls.
